Columns and labels:
Rattus norvegicus [1] = assay: The compound was evaluated for the anticonflict behavior in male wistar rats as rate of responses (reward) following dose of 40 mg/kg po; format: functional
Summary of the method: (§1)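 Male Wistar rats on 23-h food deprivation, water ad libitum, trained to lever-press for food on continuous reinforcement until stable. Compound or vehicle given orally in randomized sequence 60 min before testing. Responses/min were recorded in reward, timeout and conflict components. Differences from control were tested by Wilcoxon test.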

Mus musculus [2] = assay: Compound administered perorally was evaluated for the hypothermia (rectal temperature) in mice; format: functional
Summary of the method: (§2)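 Groups of three CFW mice (21-23 g) received oral compound in water or 0.5% carboxymethylcellulose. Rectal temperature was taken at 0.25, 2.5 and 5.0 h. Mean change from the group's initial mean was summed over the three times. Hypothermia scored if the summed reduction was >4 °C.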

[3] = molecular target: Muscarinic acetylcholine receptor; assay: Inhibition of [3H]QNB binding to muscarinic cholinergic receptor from male Olac rat brain.
Rattus norvegicus [4] = species: Rattus norvegicus; assay: compound behavior in rat; format: functional; parameters: unit not given here
Summary of the method: (§3)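 Olac-Wistar rats (180-190 g), eight per group, dosed orally, front paws placed on a 1.5-cm rod 7 cm above the table. Tested at 0.5, 1, 1.5, 2, 3, 4 and 5 h, up to 20 min hold. Each animal's maximum score (0-5 by time held) was summed, giving a group maximum of 40.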

Rattus norvegicus [5] = assay: The compound was evaluated for the anticonflict behavior in male wistar rats as rate of responses (conflic) following dose of 20 mg/kg po; format: functional; parameters: unit: responses/min; summary of the method: as §1
Rattus norvegicus [6] = assay: The compound was evaluated for the anticonflict behavior in male wistar rats as rate of responses (timeout) following dose of 40 mg/kg po; format: functional; summary of the method: as §1
Mus musculus [7] = assay: Compound administered perorally was evaluated for the dose below which no catalepsy was observed at any time period; format: functional
Summary of the method: (§4)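 CFW mice (21-23 g), three per group, dosed orally in water or 0.5% carboxymethylcellulose. Checked at 0.25, 2.5 and 5.0 h for holding one hind limb on a 2-cm rubber bung and staying on a vertical grid, judged against a control by a trained observer.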

Rattus norvegicus [8] = assay: The compound was evaluated for the anticonflict behavior in male wistar rats as rate of responses (timeout) following dose of 10 mg/kg po; format: functional; parameters: unit: responses/min; summary of the method: as §1
Rattus norvegicus [9] = assay: The compound was evaluated for the anticonflict behavior in male wistar rats as rate of responses (reward) following dose of 10 mg/kg po; format: functional; parameters: unit: responses/min; summary of the method: as §1
Rattus norvegicus [10] = assay: The compound was evaluated for the anticonflict behavior in male wistar rats as rate of responses (timeout) following dose of 5.0 mg/kg po; format: functional; parameters: unit: responses/min; summary of the method: as §1
Rattus norvegicus [11] = assay: Rotarod response in rat to assess muscular incoordination (following p.o. dosing); format: functional
Summary of the method: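 Male Olac-Wistar rats (140-150 g), five per group, fed ad libitum, dosed orally. Tested 1 and 2 h later on a horizontal rod (2 rpm, 32 mm diameter), maximum 30 s. Mean time compared with vehicle controls by Mann-Whitney U test, significant at p < 0.05.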

Rattus norvegicus [12] = assay: The compound was evaluated for the anticonflict behavior in male wistar rats as rate of responses (conflict) following dose of 40 mg/kg po; format: functional; summary of the method: as §1
Rattus norvegicus [13] = assay: The compound was evaluated for the anticonflict behavior in male wistar rats as rate of responses (reward) following dose of 0 mg/kg po; format: functional; parameters: unit: responses/min; summary of the method: as §1
[14] = molecular target: D(2) dopamine receptor (Bos taurus) (UniProt P20288); assay: Inhibition of [3H]spiperone binding to dopamine receptor D2 from calf caudate
Rattus norvegicus [15] = assay: The compound was evaluated for the anticonflict behavior in male wistar rats as rate of responses (conflict) following dose of 5.0 mg/kg po; format: functional; parameters: unit: responses/min; summary of the method: as §1
Rattus norvegicus [16] = assay: The compound was evaluated for the anticonflict behavior in male wistar rats as rate of responses (timeout) following dose of 0 mg/kg po; format: functional; summary of the method: as §1
Rattus norvegicus [17] = assay: The compound was evaluated for the anticonflict behavior in male wistar rats as rate of responses (reward) following dose of 5.0 mg/kg po; format: functional; parameters: unit: responses/min; summary of the method: as §1
Rattus norvegicus [18] = assay: The compound was evaluated for the anticonflict behavior in male wistar rats as rate of responses (conflict) following dose of 10 mg/kg po; format: functional; parameters: unit: responses/min; summary of the method: as §1
Rattus norvegicus [19] = assay: The compound was evaluated for the anticonflict behavior in male wistar rats as rate of responses (timeout) following dose of 20 mg/kg po; format: functional; parameters: unit: responses/min; summary of the method: as §1
Rattus norvegicus [20] = assay: The compound was evaluated for the anticonflict behavior in male wistar rats as rate of responses (conflict) following dose of 0 mg/kg po; format: functional; parameters: unit: responses/min; summary of the method: as §1
Rattus norvegicus [21] = assay: The compound was evaluated for the anticonflict behavior in male wistar rats as rate of responses (reward) following dose of 20 mg/kg po; format: functional; parameters: unit: responses/min; summary of the method: as §1
Rattus norvegicus [22] = assay: Compound administered perorally was evaluated for the conditioned avoidance response in rats; format: functional
Summary of the method: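 Olac-Wistar rats (120-130 g) trained to cross a shuttle box on a 5-s buzzer, with mild shock if no response within 1 s after it ends. Only high-responders used. Groups of five were dosed orally in water or 0.5% carboxymethylcellulose 1 h 50 min before testing. After 10-min habituation they were tested 20 min. Blockade = shocks as % of stimuli presented.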

[23] = molecular target: D(2) dopamine receptor (Bos taurus) (UniProt P20288); assay: Inhibition of [3H]spiperone binding to Dopamine receptor D2 from calf caudate
Mus musculus [24] = assay: Compound administered perorally was evaluated for the hypothermia (rectal temperature ) in mice; format: functional; summary of the method: as §2
Mus musculus [25] = assay: Dose below which no catalepsy was observed at any time period (following p.o. dosing); format: functional; summary of the method: as §4
[26] = molecular target: Muscarinic acetylcholine receptor; assay: Compound was evaluated for the inhibition of [3H]QNB binding to Muscarinic acetylcholine receptor from male Olac rat brain.
Rattus norvegicus [27] = species: Rattus norvegicus; assay: Compound behavior in rat; format: functional; parameters: unit not given here; summary of the method: as §3
Rattus norvegicus [28] = assay: The compound was evaluated for the anticonflict behavior in male wistar rats as rate of responses (timeout) following dose of 2.5 mg/kg po; format: functional; summary of the method: as §1
Rattus norvegicus [29] = assay: The compound was evaluated for the anticonflict behavior in male wistar rats as rate of responses (conflict) following dose of 2.5 mg/kg po; format: functional; summary of the method: as §1
Rattus norvegicus [30] = assay: The compound was evaluated for the anticonflict behavior in male wistar rats as rate of responses (reward) following dose of 2.5 mg/kg po; format: functional; summary of the method: as §1
Rattus norvegicus [31] = assay: Compound administered perorally was evaluated for the conditioned avoidance response in rats

Row | SMILES | EDmin (Mus musculus [2]) [mg/kg] | Activity (Rattus norvegicus [5]) | Activity (Rattus norvegicus [8]) | Activity (Rattus norvegicus [9]) | Activity (Rattus norvegicus [10]) | ED (Rattus norvegicus [11]) [mg/kg] | Activity (Rattus norvegicus [13]) | Activity (Rattus norvegicus [15]) | Activity (Rattus norvegicus [16]) | Activity (Rattus norvegicus [17]) | Activity (Rattus norvegicus [18]) | Activity (Rattus norvegicus [19]) | Activity (Rattus norvegicus [20]) | Activity (Rattus norvegicus [21]) | ED (Rattus norvegicus [22]) [mg/kg] | IC50 [23] [µM] | EDmin (Mus musculus [24]) [mg/kg] | EDmin (Mus musculus [25]) [mg/kg] | IC50 [26] [µM] | Activity (Rattus norvegicus [27]) | also measured
1 | CN1CCN(C2=Nc3cc(F)ccc3Nc3nn(C)cc32)CC1 | 1.6 | 6.9 | 7.4 | 42.1 | 5.7 | >20 | 47.3 | 3.9 | 5.4 | 45.1 | 9.6 | 15.4 | 3 | 45.9 | 100 |  |  |  |  |  | Activity (Rattus norvegicus [1]): 48.3; IC50 [3]: 150 µM; Activity (Rattus norvegicus [4]): >100; Activity (Rattus norvegicus [6]): 15.4; EDmin (Mus musculus [7]): 50 mg/kg; Activity (Rattus norvegicus [12]): 10.1; IC50 [14]: 2.6 µM
2 | CC(C)n1cc2c(n1)Nc1ccc(F)cc1N=C2N1CCN(C)CC1 |  |  |  |  |  | 40 |  |  |  |  |  |  |  |  | 25 | 1.1 | 50 | 200 | 7.2 | >50 | 
3 | CN1CCN(C2=Nc3ccccc3Nc3nn(C)cc32)CC1 |  |  |  |  |  | >50 |  |  |  |  |  |  |  |  | >50 | 6.3 | 50 | 200 | 38 | 50 | 
4 | CCCn1cc2c(n1)Nc1ccc(F)cc1N=C2N1CCN(C)CC1 |  |  |  |  |  | 50 |  |  |  |  |  |  |  |  | 40 | 0.18 | 25 | 200 | 16 | >50 | 
5 | CN1CCN(C2=Nc3ccccc3Nc3c2cnn3C)CC1 |  |  |  |  |  | >50 |  |  |  |  |  |  |  |  | >50 | 1500 | >400 | >400 | > 100 | >50 | 
6 | CN1CCN(C2=Nc3cc(Cl)ccc3Nc3nn(C)cc32)CC1 | 0.8 | 7.8 | 6.5 | 26.3 | 7.9 | >10 | 24.9 | 6 | 2.1 | 27.5 | 8.1 | 9.6 | 1.1 | 5.4 | 10 |  |  | 12.5 |  |  | Activity (Rattus norvegicus [1]): 14.1; IC50 [3]: 8.9 µM; Activity (Rattus norvegicus [4]): >25; Activity (Rattus norvegicus [6]): 4.6; Activity (Rattus norvegicus [28]): 9.3; Activity (Rattus norvegicus [29]): 5.6; Activity (Rattus norvegicus [12]): 4.8; IC50 [14]: 0.68 µM; Activity (Rattus norvegicus [30]): 24.9
7 | CN1CCN(C2=Nc3cc(Br)ccc3Nc3nn(C)cc32)CC1 | 12.5 | 4.1 | 8 | 23 | 6 | >10 | 18.7 | 2.6 | 2 | 22.1 | 5 | 4.4 | 0.5 | 14.1 | >5 | 0.68 |  | 25 | > 10 |  | Activity (Rattus norvegicus [28]): 2.1; Activity (Rattus norvegicus [29]): 2.2; Activity (Rattus norvegicus [30]): 21.9
8 | CN1CCN(C2=Nc3cc(F)ccc3Nc3c2cnn3C)CC1 |  |  |  |  |  | >50 |  |  |  |  |  |  |  |  |  |  | 100 | >200 |  |  | ED (Rattus norvegicus [31]): >50 mg/kg
9 | CNC1=Nc2ccc(Cl)cc2C(c2ccccc2)=[N+]([O-])C1 [CHLORDIAZEPOXIDE] |  | 3.3 | 3.4 | 68.8 | 2.2 |  | 70.2 | 1.9 | 1.4 | 70.8 | 4.2 | 3.7 | 0.6 | 54.3 |  |  |  |  |  |  | 
10 | CN1CCN(C2=Nc3cc(Cl)ccc3Nc3ccccc32)CC1 [CLOZAPINE] |  |  |  |  |  | 40 |  |  |  |  |  |  |  |  | 30 |  | 50 | 100 |  | 80 | 

— ChEMBL document CHEMBL1124378, “Synthesis and pharmacological evaluation of a series of 4-piperazinylpyrazolo[3,4-b]- and -[4,3-b][1,5]benzodiazepines as potential anxiolytics” (J Med Chem, 1989)
